# The list is not random: actives were taken first. Their share in the collection is about 1.4%.
# STAT3 inh = reduces IL-6 driven STAT3 reporter signal. U3A cells, IL-6 STAT3-luciferase reporter, luminescence; host cell line lacks STAT1. inhibition, % at 5.5 µM. 190,000 tested, 0.89% active. AID 862;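 active means inhibition above the mean inhibition across all screened compounds plus 3 SD, cut at about 44% in these data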;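 further: 0% = DMSO only wells and 100% = 100 µM nifuroxazide control wells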
# STAT3 act-1 = increases IL-6 driven STAT3 reporter signal | U3A cells, IL-6 STAT3-luciferase reporter, luminescence; 100% = signal with IL-6 EC80 alone | 190,000 tested, 0.91% active | activation (% of control), % at 5.6 µM;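 active means activation above the screen-wide mean of compound activation plus 3 SD, cut at about 130% in these data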;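 further: 0% = background luminescence of wells with medium and substrate only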
#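 Material: STAT3-luciferase reporter U3A cells. Controls: IL-6-treated wells, 100% activation. Read-out: % activation versus median of IL-6-stimulated wells. Probe or stimulus: IL-6 stimulus at 33 ng/mL final. Timing: compound 1 h, then IL-6 6 h at 37 °C. Signal: reporter luminescence signal.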
# STAT1 inh = inhibitors of IFN-gamma induced STAT1 signaling | inhibition, % at 5.5 µM | 200,000 tested, 0.35% active | AID 920 | NIH 3T3 STAT1-luciferase reporter, luminescence;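 active means inhibition above a set limit, the mean inhibition across all tested compounds plus 3 SD, cut at about 34% in these data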;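 further: 0% = IFN-gamma with DMSO and 100% = IFN-gamma with 300 µM nifuroxazide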
# PERK inhibitor = inhibitors of human PERK kinase; 220,000 tested, 0.17% active; CHO PERK-DD fusion, SEAP luminescence translation reporter; Q9NZJ5; inhibition, % at 5.6 µM;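 active means inhibition above the mean inhibition of all tested compounds plus 3 SD, set separately per screening campaign, cut at about 2.9% in these data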;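 further: PERK kinase domain activated by AP20187 dimerizer at 100 nM; 0% = DMSO with dimerizer and 100% = rapamycin at 8.4 µM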
# Target sequence (Q9NZJ5 whole entry, looked up, the tested form may be a part): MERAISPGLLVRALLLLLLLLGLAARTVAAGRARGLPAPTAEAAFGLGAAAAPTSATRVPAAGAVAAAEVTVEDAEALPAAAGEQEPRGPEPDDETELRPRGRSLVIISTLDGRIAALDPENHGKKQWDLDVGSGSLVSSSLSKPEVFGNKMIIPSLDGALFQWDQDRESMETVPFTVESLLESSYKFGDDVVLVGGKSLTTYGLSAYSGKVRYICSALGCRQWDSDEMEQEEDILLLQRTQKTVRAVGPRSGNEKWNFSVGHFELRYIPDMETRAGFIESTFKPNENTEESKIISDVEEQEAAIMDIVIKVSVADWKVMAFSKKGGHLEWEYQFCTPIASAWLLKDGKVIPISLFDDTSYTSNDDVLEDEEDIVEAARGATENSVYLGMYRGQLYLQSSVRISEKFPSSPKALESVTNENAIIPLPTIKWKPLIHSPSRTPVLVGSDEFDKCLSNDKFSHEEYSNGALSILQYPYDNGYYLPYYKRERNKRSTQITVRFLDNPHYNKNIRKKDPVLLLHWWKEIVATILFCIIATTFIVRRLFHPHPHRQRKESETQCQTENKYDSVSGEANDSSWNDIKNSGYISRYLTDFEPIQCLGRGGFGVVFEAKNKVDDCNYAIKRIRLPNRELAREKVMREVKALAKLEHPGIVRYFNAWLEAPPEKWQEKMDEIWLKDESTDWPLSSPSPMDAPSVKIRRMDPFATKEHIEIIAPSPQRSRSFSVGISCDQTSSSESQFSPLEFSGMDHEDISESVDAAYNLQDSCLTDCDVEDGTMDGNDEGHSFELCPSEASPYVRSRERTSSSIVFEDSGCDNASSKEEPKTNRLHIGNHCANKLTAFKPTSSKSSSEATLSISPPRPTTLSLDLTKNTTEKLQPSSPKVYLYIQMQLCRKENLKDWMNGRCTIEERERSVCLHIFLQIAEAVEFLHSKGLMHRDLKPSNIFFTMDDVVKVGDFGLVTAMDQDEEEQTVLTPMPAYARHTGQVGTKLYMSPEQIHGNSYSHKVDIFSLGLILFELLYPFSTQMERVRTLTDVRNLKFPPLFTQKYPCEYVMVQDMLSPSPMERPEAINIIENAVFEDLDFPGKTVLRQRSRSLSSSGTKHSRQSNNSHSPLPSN
# Platelet DG rel = platelet dense granule release activity; human platelet-rich plasma, SFLLRN dense granule ATP release, luminescence; inhibition, %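 (compounds screened at 7.5 µM in platelet-rich plasma)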; 300,000 tested, 0.22% active;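 active means mean replicate score, as percent of positive control, at or above 50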
# STAT3 act-2 = STAT3 activation, confirmation assay. shares compounds with STAT3 act-1. U3A STAT3-luciferase reporter, IL-6 potentiation, luminescence; U3A cells lack STAT1; 100 means same as IL-6 alone. potentiation (% of control), % at 5.7 µM. 1,200 tested, 64% active. AID 1267;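 active means percent activation of the STAT3 luciferase reporter above a set limit taken from the earlier primary screen, cut at about 130% in these data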;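 further: 0% = background signal of medium plus substrate and 100% = median of IL-6 with DMSO wells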
# NFkB act STAT3ct = activates NF-kappaB, counter-screen to STAT3 activators | shares compounds with STAT3 act-1 | human cells, NF-kappaB reporter activation | activation (% of control), % at 5.7 µM | 1,200 tested, 11% active; in the data active means activation above about 120%;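 further: reporter induced by TNF-alpha stimulation; 100% = median of stimulated DMSO wells and 0% = no signal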
# STAT1 act = STAT1 activation in STAT3 activator counter-screen | shares compounds with STAT3 act-1 | 1,200 tested, 13% active | activation (% of control), % at 5.7 µM | NIH 3T3 STAT1-luciferase reporter, IFN-gamma, luminescence | AID 1318;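 active means activation above the solvent-only control well mean plus 3 SD, set per screening run, cut at about 120% in these data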;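 further: 100% = IFN-gamma with DMSO median signal so 100% means no change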
# An asterisk follows results filed as active; · = not tested or not shown.
SMILES,STAT3 inh,STAT3 act-1,STAT1 inh,PERK inhibitor,Platelet DG rel,STAT3 act-2,NFkB act STAT3ct,STAT1 act
COc1cccc(-n2cnc3sc(C)c(C)c3c2=O)c1,6,98,-11,-1,8,·,·,·
COc1cccc(-c2cc(=O)c3cc(NC(=O)c4ccc(N(C)C)cc4)ccc3[nH]2)c1,-49,139*,-3,0,-2,112,161*,106
O=C(CSc1nc2[nH]ncc2c(=O)[nH]1)N1CCCCC1,8,95,8,0,-11,·,·,·
Oc1ccccc1-c1nc(N2CCCC2)c2ccccc2n1,6,93,1,0,-1,·,·,·
O=C(NC1CCC1)C1CCC(=O)N(Cc2ccccc2F)C1 (stereo not drawn),·,·,·,·,-18,·,·,·
CCOc1ccc2nc(N3C(=O)CNC3=S)sc2c1,·,·,·,0,-4,·,·,·
COc1cccc2cc3c(=O)n(-c4ccccc4)nc-3oc12,-45,141*,3,1,1,110,98,98
CCCc1cc(=O)[nH]c(SCC(=O)c2c[nH]c3ccccc23)n1,-36,143*,9,1,-1,123,102,104
O=c1[nH][nH]c(-c2ccccc2)c1C=Nc1ccc(Cl)cc1,4,97,-1,1,-10,·,·,·
O=C1CN(C(=O)c2ccc(Br)o2)C(c2ccccc2)c2cc(Br)ccc2N1 (stereo not drawn),-47,142*,1,-1,-2,139*,100,111
Clc1ccc(-c2cn3ccccc3n2)cc1,·,·,·,·,11,·,·,·
O=C1/C(=C/c2ccc([N+](=O)[O-])cc2)C=C(c2ccccc2)N1c1ccccc1,11,100,-7,1,-1,·,·,·
COc1ccc(N2CC(C(=O)N[C@H](C(=O)NC(C)c3ccccc3)C(C)C)CC2=O)cc1 (stereo partly drawn),·,·,·,·,3,·,·,·
O=C(Nc1nc2ccccc2s1)c1ccc2c(c1)S(=O)(=O)c1ccccc1C2=O,-38,140*,-5,0,·,132,101,96
Cc1ccc(-c2nc(NCCN3CCOCC3)c3ccccc3n2)cc1,-81,181*,2,-1,0,169*,105,98
CC1=C(CC(=O)c2ccccc2)C(=O)c2ccccc2C1=O,-33,138*,-19,0,-4,143*,104,112
COc1ccccc1OCc1n[nH]c(=S)n1Cc1ccccc1,2,100,-13,1,-5,·,·,·
CCC1=Nc2ccccc2NC2=C1C(=O)CCC2,-77,166*,-23,-1,-9,160*,119,123*
Oc1[nH]c2ccccc2c1/C=N/N1CCCCC1,-50,145*,-8,1,8,103,100,103
CC(=O)c1c(C)[nH]c(C(=O)Nc2cccc(C)c2C)c1C,·,·,·,·,4,·,·,·
O=C(CN1C(=O)/C(=C/c2c(F)cccc2Cl)Oc2ccccc21)NCc1ccco1,-61,154*,8,0,-2,187*,99,96
Cc1cccc2c1NC(=O)/C2=C\C(=O)c1cccs1,-47,147*,3,-1,4,136*,107,92
O=C(N/N=C/c1cccc(O)c1)N/N=C/c1cccc(O)c1,·,·,·,·,13,·,·,·
COc1ccccc1C(=O)NNC(=O)c1ccc(F)cc1,-14,112,-23,0,5,·,·,·
Cc1ccc(S(=O)(=O)Nc2nc3ccccc3s2)cc1,-6,103,5,0,1,·,·,·
SMILES,STAT3 inh,STAT3 act-1,STAT1 inh,PERK inhibitor,Platelet DG rel,STAT3 act-2,NFkB act STAT3ct,STAT1 act
Cc1c(C(=O)Nc2nc3ccccc3[nH]2)oc2c(Cl)cccc12,-46,143*,-6,-1,3,178*,121*,122*
CSc1ncc(CN2CCc3c([nH]c4ccccc34)C2c2cccc(O)c2)cn1 (stereo not drawn),-53,154*,-8,-2,-4,147*,103,99
O=C(NCc1ccccc1Cl)c1ccccc1Oc1ccccc1,1,98,-4,0,24,·,·,·
COc1cccc(NC(=O)CSc2nc3c([nH]c4ccccc43)c(=O)n2C)c1,-32,139*,23,0,-6,124,100,90
COc1cc(C)ccc1OCCOCCOc1cccc2ccc(C)nc12,8,98,10,0,-1,·,·,·
CC1CCCN(C(=O)c2cc3c(-c4ccc(Cl)cc4)nn(C)c3s2)C1 (stereo not drawn),-18,119,-1,1,-8,·,·,·
CCN(CC)C1CC(=O)N(c2cccc(Cl)c2)C1=O (stereo not drawn),·,·,·,·,-2,·,·,·
Oc1ccccc1/C=N/Nc1cccc2cccnc12,-67,162*,11,1,9,164*,98,93
Cc1cc(NS(=O)(=O)c2ccc(NC(=O)c3cc4cc(Br)ccc4oc3=O)cc2)no1,1,100,-8,1,3,·,·,·
O=Cc1cc2ccccc2nc1SCc1ccc(Cl)c(Cl)c1,-17,120,1,0,-3,·,·,·
O=C(Cn1c(C(F)(F)F)nc2ccccc21)OCC(=O)c1c[nH]c2ccccc12,-44,138*,6,0,18,112,97,93
c1cncc(-c2noc(-c3cccc4ccccc34)n2)c1,-106,188*,-28,-1,-1,176*,124*,148*
CC(C)CNC(=O)c1nn(Cc2ccccc2)c(=O)c2ccccc12,·,·,·,·,15,·,·,·
Oc1ccccc1-c1nc(N2CCN(Cc3ccccc3)CC2)c2ccccc2n1,-52,146*,2,1,3,141*,104,101
COc1ccccc1NC(=O)COC(=O)c1c[nH]c(=O)[nH]c1=O,·,·,·,1,-10,·,·,·
Cn1c(SCC(=O)N2CCN(c3ccccc3)CC2)nnc1-c1c[nH]c2ccccc12,42,71,7,0,-5,·,·,·
O=C(Oc1ccccc1O)c1cccc2ccccc12,-42,141*,-11,1,-3,132,102,103
CN(C)C(CNc1ccc(C(F)(F)F)cn1)c1ccccc1 (stereo not drawn),·,·,·,·,1,·,·,·
COc1ccccc1N1CCN(CCc2n[nH]c(=S)n2-c2ccccc2)CC1,14,94,5,0,-1,·,·,·
Cc1ccc(S(=O)(=O)N2CCCCC2)cc1C(=O)Nc1ccc2cn[nH]c2c1,-49,151*,15,0,1,135*,101,94
CCOc1ccccc1C1CC(c2cccs2)=NN1S(C)(=O)=O (stereo not drawn),-34,137*,5,0,1,147*,103,87
CC(=O)n1cc(C2C(=O)CCCC2=O)c2ccccc21,-42,140*,3,1,4,118,100,97
